From ChEMBL document CHEMBL5712094, “The Gridlock transcriptional repressor impedes vertebrate heart regeneration by restricting expression of lysine methyltransferase” (2020)
Active and inactive are the calls of the source. No cut-off for these calls is given here.

How the values were obtained:
[1] = system: Cardiac Muscle Cell; experiment: In vivo inhibition of Smyd2 KMT activity in grl5nt-/- mutant Zebrafish assessed as decrease in p-STAT3 level cardiomyocyte at 5 uM by immunostaining analysis; type: functional, cell-based; details: Danio rerio
Procedure, shortened: (§1)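 grl5nt−/− zebrafish underwent ventricular resection and were bath-treated in aquarium water from 6 to 7 dpa, with 0.5‰ DMSO as vehicle. Cryosections at 7 dpa were double-immunostained for P-Stat3 and Mef2. CMs with nuclear or perinuclear cytosolic P-Stat3 were counted in the injury border zone. n=4-6 fish; mean±s.e.m.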

[2] = biological target: N-lysine methyltransferase SMYD2 (Homo sapiens) (UniProt Q9NRG4); experiment: Inhibition of Smyd2 KMT activity in human HEK 293T cells co-transfected with Flag-STAT3 and HA-Smyd2b assessed as decrease in Stat3 methylation at 5 to 2.5 uM for 28 hrs by Co-IP assay; type: cell-based; details: dose 5-2.5 µM
Procedure, shortened: (§2)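 HEK 293T cells were co-transfected with Flag-Stat3 and HA-Smyd2b. Compound was added at 15 or 25 µM for 6 h, or at 2.5 or 5 µM for 28 h, before harvest at 48 h post-transfection. Lysates were made in denaturing buffer with 1% SDS at 100°C for 20 min, then diluted to 0.1% SDS. Stat3 was immunoprecipitated with anti-Flag beads for 4 h. Blots were probed for methyl-lysine and P-Stat3, normalized to Flag-Stat3. n=3.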

[3] = biological target: N-lysine methyltransferase SMYD2 (Homo sapiens) (UniProt Q9NRG4); experiment: Inhibition of Smyd2 KMT activity in human HEK 293T cells co-transfected with Flag-STAT3 and HA-Smyd2b assessed as decrease in Stat3 phosphorylation at 5 to 2.5 uM for 28 hrs by Co-IP assay; type: cell-based; details: dose 5-2.5 µM; procedure, shortened: as §2
[4] = In vivo inhibition of Smyd2 KMT activity in Zebrafish assessed as decrease in cardiomyocyte proliferation at 5 uM by immunostaining analysis relative to control; type: functional; details: Danio rerio, Cardiac muscle cell
Procedure, shortened: (§3)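 Adult zebrafish (WT siblings or grl5nt−/− mutants) underwent ventricular apex resection. Bath treatment in aquarium water ran from 6 to 7 dpa, with 0.5‰ DMSO as the vehicle control. Hearts were fixed at 7 dpa in 4% PFA and cut as 10 µm cryosections. Sections were given antigen retrieval at 98°C for 20 min, then stained for PCNA and Mef2. For each heart, 4-6 sections with the largest injury were imaged with a 10× objective. PCNA+Mef2+/Mef2+ cells were counted in a fixed region around the injury, and the section values were averaged per heart. n=5-11 fish.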

[5] = system: Cardiac Muscle Cell; experiment: In vivo inhibition of Smyd2 KMT activity in grl5nt-/- mutant Zebrafish assessed as decrease in cardiomyocyte proliferation at 5 uM by immunostaining analysis; type: functional, cell-based; details: Danio rerio; procedure, shortened: as §3
[6] = biological target: N-lysine methyltransferase SMYD2 (Homo sapiens) (UniProt Q9NRG4); experiment: Inhibition of Smyd2 KMT activity in human HEK 293T cells co-transfected with Flag-STAT3 and HA-Smyd2b assessed as decrease in Stat3 phosphorylation at 15 to 25 uM for 6 hrs by Co-IP assay; type: cell-based; details: dose 15-25 µM; procedure, shortened: as §2
[7] = biological target: N-lysine methyltransferase SMYD2 (Homo sapiens) (UniProt Q9NRG4); experiment: Inhibition of Smyd2 KMT activity in human HEK 293T cells co-transfected with Flag-STAT3 and HA-Smyd2b assessed as decrease in Stat3 methylation at 15 to 25 uM for 6 hrs by Co-IP assay; type: cell-based; details: dose 15-25 µM; procedure, shortened: as §2
[8] = In vivo inhibition of Smyd2 KMT activity in Zebrafish assessed as decrease in cardiomyocyte proliferation at 10 uM by immunostaining analysis relative to control; type: functional; details: Danio rerio, Cardiac muscle cell; procedure, shortened: as §3
[9] = system: Cardiac Muscle Cell; experiment: In vivo inhibition of Smyd2 KMT activity in grl5nt-/- mutant Zebrafish assessed as decrease in cardiomyocyte proliferation at 10 uM by immunostaining analysis; type: functional, cell-based; details: Danio rerio; procedure, shortened: as §3
[10] = system: Cardiac Muscle Cell; experiment: In vivo inhibition of Smyd2 KMT activity in grl5nt-/- mutant Zebrafish assessed as decrease in p-STAT3 level cardiomyocyte at 10 uM by immunostaining analysis; type: functional, cell-based; details: Danio rerio; procedure, shortened: as §1

Sequence of N-lysine methyltransferase SMYD2 (Homo sapiens) (Q9NRG4 whole entry): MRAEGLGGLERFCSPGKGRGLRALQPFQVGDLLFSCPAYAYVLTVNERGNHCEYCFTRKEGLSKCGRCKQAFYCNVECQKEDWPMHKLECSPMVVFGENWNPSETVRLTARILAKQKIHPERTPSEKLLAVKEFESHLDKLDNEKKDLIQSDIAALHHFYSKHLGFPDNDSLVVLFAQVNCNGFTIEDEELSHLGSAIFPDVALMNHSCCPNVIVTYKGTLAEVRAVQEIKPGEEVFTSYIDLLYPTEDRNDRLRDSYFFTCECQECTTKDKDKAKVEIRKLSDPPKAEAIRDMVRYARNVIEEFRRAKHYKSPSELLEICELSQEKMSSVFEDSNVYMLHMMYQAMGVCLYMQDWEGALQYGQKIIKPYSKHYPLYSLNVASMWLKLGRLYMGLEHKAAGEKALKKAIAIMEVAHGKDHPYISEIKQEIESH

inhibition [2]	inhibition [3]	inhibition [6]	inhibition [7]	Structure (SMILES)	inhibition [1]	inhibition in vivo at 5 µM [4]	inhibition [5]	inhibition in vivo at 10 µM [8]	inhibition [9]	inhibition [10]
Active	Active	–	–	Cc1cn(CCN2CCN(c3ccccc3-c3cc(C#N)cc(C(=O)NCCCN4CCCC4)c3)CC2)c2ccccc12	Active	25%	Active	–	–	–
–	–	Active	Active	O=C1COc2c(CCNCCN(C(=O)CCNCCc3ccc(Cl)c(Cl)c3)C3CCCCC3)ccc(O)c2N1	–	–	–	34%	Active	Active
